Experimental data as given in ChEMBL document CHEMBL1147021, “Novel indole inhibitors of IMPDH from fragments: synthesis and initial structure-activity relationships” (Bioorg Med Chem Lett, 2006).
≈ marks a conversion by molar mass, not a printed value. Blank lines part the entries; values can stand above or below the molecule they belong to.

How the values were obtained:
[1] = Distribution coefficient Log D of compound at pH 7.4; assay type: physicochemical; conditions: octanol/water
Procedure, shortened: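 Compound (1–2 mg) shaken for 1 h at 750 osc/min with octanol and pH 7.4 phosphate buffer (0.1 M KH2PO4/NaOH), each presaturated with the other for 18 h. Both layers filtered through 0.2 µm PTFE and analysed by HPLC. Log D taken as log of normalised peak area in octanol over that in buffer.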

[2] = Apparent permeability in Caco-2 cell from apical to basolateral; assay type: ADME, cell-based; conditions: human
Procedure, shortened: (§1)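 Caco-2 monolayers (10-21 day culture, passage 30-40), confluence confirmed by TEER; medium replaced by HBSS pH 7.4. Test compound 1 µM, cassetted with 2 reference compounds (10 µM), added apically or basolaterally (n = 4); 2 h at 37 °C, 5% CO2. Receiver side analysed by LC-MSMS; Papp normalised to the known Papps of the reference compounds.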

[3] = Apparent permeability in Caco-2 cell from basolateral to apical; assay type: ADME, cell-based; conditions: human; procedure, shortened: as §1
[4] = biological target: T1, Inosine-5'-monophosphate dehydrogenase 2 (Homo sapiens, UniProt P12268); assay: Inhibition of IMPDH2
[5] = biological target: T1, Inosine-5'-monophosphate dehydrogenase 2; assay: Inhibition of IMPDH2 at 30 uM
[6] = system: PBMC; assay: Antiproliferative activity against PBMC; assay type: functional, cell-based; conditions: Homo sapiens
[7] = Aqueous solubility at pH 5; assay type: physicochemical
Procedure, shortened: (§2)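 Solid compound (0.5 mg) shaken in 150 mM phosphate buffer at room temperature for 90 min, then filtered. Filtrate concentration measured by HPLC (UV 254 nm) against a three-point calibration curve made from DMSO stocks. Done in duplicate at pH 7.4 and pH 5.0.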

[8] = Aqueous solubility at pH 7.4; assay type: physicochemical; procedure, shortened: as §2

Structure (SMILES): Cn1cc(C#N)c2ccccc21
logD [1]: 2.3 | Papp A→B [2]: 36.7 ×10⁻⁶ cm/s | Papp B→A [3]: 37.4 ×10⁻⁶ cm/s

Structure (SMILES): O=C(NOCc1ccccc1)Nc1cccc2c(-c3ccncc3)c[nH]c12
IC50 [4]: 1.36 µM

Structure (SMILES): CONC(=O)Nc1ccc2c(-c3ccncc3)c[nH]c2c1
IC50 [4]: 1.11 µM

Structure (SMILES): c1ccc(-c2ccc3c(-c4ccncc4)c[nH]c3c2)cc1
IC50 [4]: 0.456 µM | IC50 [6]: 10 µM

Structure (SMILES): CN(C(=O)Nc1cccc2c(-c3ccncc3)c[nH]c12)c1ccccc1
IC50 [4]: 19.5 µM

Structure (SMILES): CCn1cc(C#N)c2ccc(NS(=O)(=O)Cc3ccccc3)cc21
IC50 [5]: Not Active

Structure (SMILES): Cc1[nH]c2cc(NC(=O)N(C)c3ccccc3)ccc2c1-c1ccncc1
IC50 [4]: 0.128 µM

Structure (SMILES): CCOC(=O)c1ccc2c(-c3ccncc3)c[nH]c2c1
IC50 [4]: 0.586 µM

Structure (SMILES): O=S(=O)(Nc1cccc2c(-c3ccncc3)c[nH]c12)c1ccccc1
IC50 [4]: 6.21 µM

Structure (SMILES): CNOC(=O)Nc1ccc2c(C#N)cn(C)c2c1
IC50 [4]: 4.04 µM

Structure (SMILES): CN(C(=O)Nc1cccc2c(C#N)cn(C)c12)c1ccccc1
IC50 [4]: 7.85 µM

Structure (SMILES): Cc1[nH]c2cc(NS(=O)(=O)c3ccccc3)ccc2c1-c1ccncc1
IC50 [4]: 0.222 µM

Structure (SMILES): c1ccc2c(-c3ccncc3)c[nH]c2c1
logD [1]: 2.81 | IC50 [6]: 28 µM | Papp A→B [2]: 26.2 ×10⁻⁶ cm/s | Papp B→A [3]: 23.9 ×10⁻⁶ cm/s

Structure (SMILES): O=C(NOCc1ccccc1)Nc1ccc2c(-c3ccncc3)c[nH]c2c1
logD [1]: 3.54 | solubility [8]: 3.2 µg/mL (≈ 8.93 µM) | IC50 [4]: 0.076 µM | IC50 [6]: 4.6 µM | solubility [7]: 17.5 µg/mL (≈ 48.8 µM) | Papp A→B [2]: 6.5 ×10⁻⁶ cm/s | Papp B→A [3]: 7.3 ×10⁻⁶ cm/s

Structure (SMILES): Cn1cc(C#N)c2ccc(NC(=O)NOCc3ccccc3)cc21
logD [1]: 2.74 | solubility [8]: 4 µg/mL (≈ 12.5 µM) | IC50 [4]: 1.17 µM | IC50 [6]: 17 µM | solubility [7]: 4.5 µg/mL (≈ 14 µM) | Papp A→B [2]: 19.3 ×10⁻⁶ cm/s | Papp B→A [3]: 19.1 ×10⁻⁶ cm/s

Further lines, with some results ahead:

IC50 [4]: 7.68 µM
Structure (SMILES): Cn1cc(C#N)c2ccc(NS(=O)(=O)c3ccccc3)cc21

IC50 [4]: 15.4 µM
Structure (SMILES): CN(C(=O)Nc1ccc2c(C#N)c[nH]c2c1)c1ccccc1

Inhibition [5]: 48%
Structure (SMILES): N#Cc1c[nH]c2cc(Nc3nc4ccccc4o3)ccc12

logD [1]: 2.93 | IC50 [4]: 0.084 µM | solubility [7]: 42 µg/mL (≈ 123 µM) | Papp A→B [2]: 14.3 ×10⁻⁶ cm/s | Papp B→A [3]: 6.7 ×10⁻⁶ cm/s
Structure (SMILES): CN(C(=O)Nc1ccc2c(-c3ccncc3)c[nH]c2c1)c1ccccc1
IC50 [6]: 12 µM

IC50 [4]: 58.4 µM
Structure (SMILES): Cn1cc(C#N)c2cccc(Nc3nc4ccccc4o3)c21

IC50 [5]: Not Active
Structure (SMILES): N#Cc1c[nH]c2c(OCc3ccccc3)cccc12

IC50 [4]: 17 µM
Structure (SMILES): CN(C(=O)Nc1ccc2c(C#N)cn(C)c2c1)c1ccccc1

IC50 [4]: 0.722 µM
Structure (SMILES): Cn1cc(C#N)c2ccc(NC(=O)Nc3ccccc3)cc21
IC50 [6]: 14 µM

IC50 [4]: 71.8 µM
Structure (SMILES): N#Cc1c[nH]c2cc(OCc3ccccc3)ccc12

IC50 [4]: 21 µM
Structure (SMILES): Cn1cc(C#N)c2ccc(NS(=O)(=O)Cc3ccccc3)cc21

logD [1]: 2.01 | IC50 [4]: 0.364 µM | solubility [7]: 8 µg/mL (≈ 22.9 µM) | Papp A→B [2]: 6.5 ×10⁻⁶ cm/s | Papp B→A [3]: 9.3 ×10⁻⁶ cm/s
Structure (SMILES): O=S(=O)(Nc1ccc2c(-c3ccncc3)c[nH]c2c1)c1ccccc1
IC50 [6]: 14 µM

IC50 [5]: Not Active
Structure (SMILES): N#Cc1c[nH]c2cc(N)ccc12

IC50 [5]: Not Active
Structure (SMILES): O=C(Nc1ccccc1)Nc1ccc2c(-c3ccncc3)c[nH]c2c1
